Tested on: MS2 coat protein
Test: apparent Kd, MS2 coat protein; higher = weaker binding; RNA-MaP array; FMN 200 µM where present
In short: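 Stalled E. coli RNA polymerase transcribed the designs on Illumina sequencing-chip clusters. SNAP-549-labelled MS2 coat protein was titrated from 0.7 or 1.5 nM, doubling to 3 µM, without and then with constant ligand, in 100 mM Tris-HCl pH 7.5, 80 mM KCl, 4 mM MgCl2, BSA, DTT, yeast tRNA and Tween-20. Per-cluster binding curves were fitted to green signal normalised to red-channel RNA signal and control-cluster median Fmax. The apparent Kd is the median of the filtered fits.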

[1] = designed as: OFF switch for flavin mononucleotide, no ligand
[2] = ligand present: flavin mononucleotide, designed as: OFF switch for flavin mononucleotide
[3] = designed as: ON switch for flavin mononucleotide, no ligand
[4] = ligand present: flavin mononucleotide, designed as: ON switch for flavin mononucleotide

Row | Sequence | apparent Kd [1] | apparent Kd [2] | apparent Kd [3] | apparent Kd [4]
1 | AGAUGGCGAGGAUAUACAUGAGGAUCACCCAUGUGAAGAUAAAGAGUGAGGAAGAAAAGUAGAAGGCGCUGUCA | 123 nM | 506 nM |  | 
2 | GUCGGAAACGACAAAAGUAUGGAUCCAGAAGGCAUGAAACAUGAGGAUCACCCAUGUCAAAGAUAUGAGGAUAUGGAUCCAUAC |  |  | 4.64 nM | 4.01 nM
3 | GGUGCGUGUGUGAGGAUAUGCUGGUCCUUGGAUCAGCAGAAGGCACAUGAGGAUCACCCAUGUGGUGUCGUACC | 490 nM | 24.8 nM |  | 
4 | GUGGCCUAGGCACAGGAUAUGUUGCUCGUAACAUGAGGAUCACCCAUGUGCCUAUGAGAUUUAAUGCAGAAGGGUGCACGCCACG |  |  | 173 nM | 17.1 nM
5 | GCGCCAUCGUGAGAUGGCGUAUAUACAUGAGGAUCACCCAUGUAGGAUAUCGAUUGCUUUGCAGUCGAGAAGGGCAUGUAAUUU | 33.5 nM | 43.9 nM |  | 
6 | GUAGCUAUCGGAGGAUAUUCCUUGCGGAAACGCACAUGAGGAUCACCCAUGUAAAUAAAUAAUUGGGAGAAGGCCGAUAGCUAC |  |  | 45 nM | 14.9 nM
7 | UAAUAAUAGUCAGGAUAUAGUUAUUAUAAUAUACUAGAAGGGACACAUGAGGAUCACCCAUGUUUUAUAAUUUGUAAUUUAAAU | 21.6 nM | 17.7 nM |  | 
8 | AAUAGGCUCGCGCAGGAUAUGGAUCAUUCCACAUGAGGAUCACCCAUGUUAAGGAGCCUUUGCAUCCAGAAGGGUGUUGGUCUUU |  |  | 97.2 nM | 17.9 nM
9 | AAAAAGCGAGGAUAUACAUAGCUAAGACAUGUAAGCGAAAAACAUGAGGAUCACCCAUGUAGAAGGCGCAAAAA | 17.7 nM | 18.2 nM |  | 
10 | GUCAGCUCGUGAGGAUAUACAUGUGCUGGAAACAGCACUAAAGAUUUCACAUGAGGAUCACCCAUGUAGAAGGCACGAGCUGAU | 16.1 nM | 38 nM |  | 
11 | ACGCGAUGGGAGAAGGUACUUUAAGAAUUUUACACAUGAGGAUCACCCAUGUAAGGAUAUCCCAUCGUUAAAUAUUAUACAGCA | 6.56 nM | 5.77 nM |  | 
12 | UGGACCGAGCUAUCGGUUGACUCGAAGGAUAUGACAUGAGGAUCACCCAUGUGGGAUCUAAAUUGUCAGAAGGUUGGUUCUGGG | 367 nM | 140 nM |  | 
13 | GAAUGGGUAGAGGAUAUCGCCAUUUCAUCGAGGUGAGAAGGUUACACAUGAGGAUCACCCAUGUCGCCAUUAGC | 66.5 nM | 56.7 nM |  | 
14 | GUCGGAAACGACAAAAGUAGCAUAGGAGAAGGUUCAUUAAACAUGAGGAUCACCCAUGUAAUUGGAAAGGAUAUCCUAUGCUAC |  |  | 5.04 nM | 5.06 nM
15 | GCAUUGAUAACAGGAUAUAUGAAUCCUACAUGAGGAUCACCCAUGUAGGUGAUCAGCCGCGAUUAGUAGAAGGGUUAUCAAUGC |  |  | 11.4 nM | 6.43 nM
16 | GCUGCGCGAGGAUAUGCGGUUCGCGCGGUGGCCCGUGGCGGACAUGAGGAUCACCCAUGUAGAAGGCGUGCGGG | 11.1 nM | 12.1 nM |  | 
17 | GUCAGCUCGUGAGGAUAUACAUGUGCUGGAAACAGCACUAUUAAGUUCACAUGAGGAUCACCCAUGUAGAAGGCACGAGCUGAU | 15.7 nM | 20.3 nM |  | 
18 | CCGACGCAAGCAGGAUAUCUACUGGCGAUGGUACAUGAGGAUCACCCAUGUAGAGAAGGGCUAAGUGGAAGGAUGAUUUAAAAG | 113 nM | 97 nM |  | 
19 | AUCAGCUCGUCAGGAUAUACGUCACUGCGUCAGGAGUGUGGUAAGAUCACAUGAGGAUCACCCAUGUAGAAGGGACGAGCUGAU | 16.6 nM | 298 nM |  | 
20 | UGAUCGAGAGAUCUUAGAUUCUGGUAGGAUAUACAAAAGUUGCGCUUUACAUGAGGAUCACCCAUGUAGAAGGACUAGAGUCUA | 7.45 nM | 8.66 nM |  | 
21 | UGACUAGCAAUGUAUCGAAAGAUCACAUGAGGAUCACCCAUGUAGGAUAUGAGCAGAAAAUCUGCUCAGAAGGACAUGCUAGUC | 5.88 nM | 6.04 nM |  | 
22 | UCAUUUAUCACAGGAUAUAUUAGUAUACAGUUGUUUGGCUCUUACAUAUUAAUAGAAGGGUGAAACAUGAGGAUCACCCAUGUA |  |  | 621 nM | 224 nM
23 | UUUUUAGCAGGAUAUAUCCACGACUACAUGAGGAUCACCCAUGUGGCCGCUUGAAGUUGUAUAGAAGGGCUUUUUU | 24.8 nM | 23.4 nM |  | 

Source: the EternaBench riboswitch data
